The list is not random: actives were taken first. Their share in the collection is about 1.4%.
FN deposition inh – fibronectin deposition inhibition; inhibition, % at 12.6 µM; AH1F fibroblasts, Alexa488-fibronectin deposition fluorescence, overnight; 350,000 tested, 0.086% active;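 active = mean inhibition across replicates of 30% or more, regardless of how many single replicates reach that level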;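 also: positive control wells lacked labelled fibronectin entirely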
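Assay system: AH1F fibroblasts assembling fluorescent fibronectin matrix; Amount: 10000 AH1F cells per well; Buffer or medium: DMEM, 2% serum; Probe or stimulus: Alexa488-fibronectin, 24 nM final in well; Doses: single compound dose, delivered by pin transfer; Incubation: 1 h adhesion, overnight exposure; Measured by: fluorescence 485/525 nm; Read-out: fibronectin deposition inhibition.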
Env fusion inh – HIV envelope-mediated fusion inhibition. 360,000 tested, 1.1% active. HeLa-JRFL Env/CEM21 cell fusion, luciferase. AID 651610. inhibition, % at 12.3 µM;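 active = mean replicate inhibition score of at least 50 and every replicate individually at or above 50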;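 also: 0% = plate neutral controls and 100% = maraviroc near 300 nM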
PDI turbidity – inhibitors of human protein disulfide isomerase. P07237. PDI insulin aggregation turbidity, A650, 90 min. inhibition, % at 10 µM. 350,000 tested, 0.052% active. AID 588391;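 active = mean inhibition across replicates of 30% or more, whatever share of single replicates reach that level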
INS-1E GSIS act – GLuc luminescence reporter in INS-1E cells, primary screen for activators of glucose-dependent secretion of insulin. INS-1E GLuc reporter insulin secretion, 2-3 h. activation, % at 16.6 µM. 370,000 tested, 0.61% active. AID 743287;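 active = lowest replicate activation of at least 40%, so every replicate reaches that level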;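 also: 0% = median of neutral control wells and 100% = median of IBMX positive control wells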
ERp5 block – ERp5 (human) disulfide isomerase inhibition; ERp5 insulin aggregation, absorbance 650 nm, 90 min; inhibition, % at 9.99 µM; 350,000 tested, 0.05% active; AID 651711;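 active = mean replicate inhibition above about 25%, with every replicate also reaching it, limit read from the data, passing the limit was not always enough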
Target sequence (Q15084 whole entry, looked up): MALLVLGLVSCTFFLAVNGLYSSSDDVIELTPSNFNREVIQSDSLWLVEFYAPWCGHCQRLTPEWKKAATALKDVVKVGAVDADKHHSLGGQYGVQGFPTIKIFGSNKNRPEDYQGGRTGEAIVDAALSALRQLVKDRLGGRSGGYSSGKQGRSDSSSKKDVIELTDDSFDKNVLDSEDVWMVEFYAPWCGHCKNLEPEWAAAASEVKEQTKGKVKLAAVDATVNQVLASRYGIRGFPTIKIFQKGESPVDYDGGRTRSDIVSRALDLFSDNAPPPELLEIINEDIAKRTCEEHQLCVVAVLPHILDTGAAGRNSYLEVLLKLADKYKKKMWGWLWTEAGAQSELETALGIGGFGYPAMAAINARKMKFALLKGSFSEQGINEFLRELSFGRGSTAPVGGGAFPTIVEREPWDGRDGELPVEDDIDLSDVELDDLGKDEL
* hit, by the source's call; . = no result shown; ! = not confirmed by another sample; [ ] = dose if it differs, or a comment.

SMILES | FN deposition inh | Env fusion inh | PDI turbidity | INS-1E GSIS act | ERp5 block
COc1ccc2c3c(n(C)c2c1)[C@@H](CO)N(C(C)=O)CC31CCN(S(=O)(=O)c2ccccc2)CC1 | . | . | . | -5.4 | -2.3
C=CCn1c(SCC(=O)c2c(N)n(C)c(=O)n(C)c2=O)nc2sc(C)c(C)c2c1=O | . | -32.6 | -4.0 | 309.1* | .
N#C[C@H]1[C@H](c2ccc(C#Cc3ccc(F)cc3)cc2)[C@H](CO)N1C(=O)Cc1ccncc1 | -0.1 | . | . | -26.7 | 0.7
CC(=O)c1c(C)[nH]c(C(=O)Nc2ccc(Cl)c(S(=O)(=O)N(C)C)c2)c1C | 11.2 | -69.3 | -2.1 | 1.6 | -6.1
Cc1cc(C)c2nc(SCC(=O)NCCN3C(=O)CSC3=O)cc(C)c2c1 | -0.3 | -8.5 | -7.6 | 9.9 | -1.9
O=C(CN(C1CC1)S(=O)(=O)c1ccc(S(=O)(=O)N2CCCCCC2)cc1)Nc1ccccc1 | . | . | -1.2 | . | .
CC[C@]12c3[nH]c4cc(-c5ccco5)ccc4c3CCN1C(=O)[C@@H](CC(=O)NCc1ccc(OC)c(OC)c1)C[C@@H]2C(=O)N1CCN(C(=O)c2ccco2)CC1 | 4.3 | -40.7 | 37.5* | -3.5 | 0.4
O=C(C[C@H]1C=C[C@@H](NC(=O)Nc2ccccc2F)[C@H](CO)O1)NCc1ccc(-c2ccccc2)cc1 | 0.1 | 56.6*[16.7 µM] | . | 1.0 | -4.5
CCOC(=O)c1ccc(NC(=O)CC2S/C(=N/N=C/c3c[nH]c4ccccc34)NC2=O)cc1 (stereo not given) | -4.6 | -4.8 | 3.2 | -1.8 | .
O=C(NC[C@@H]1CC[C@H]2[C@H](CN2C(=O)C2CCOCC2)O1)c1cccnc1 | . | -14.5[16.7 µM] | . | . | 1.0
CCCNC(=O)NC[C@@H]1[C@@H](c2ccc(C3=CCCC3)cc2)[C@@H](CO)N1C(=O)CC | -8.4 | . | . | 2.7 | -2.4
CN(C)c1cc[n+](Cc2c(Cl)cccc2Cl)cc1 | 2.1 | 57.9* | 4.5 | . | .
O=C(Nc1cccc(Cl)c1)Nc1cccc(C(=O)O)c1 | 4.6 | 40.3 | 3.0 | -5.2 | -2.9
CC1CCN(c2ccc(-c3cccc(NC(=O)C(F)(F)F)c3)nn2)CC1 | 6.0 | 79.6* | -2.5 | -8.8 | 1.3
COc1ccc(C(=Cc2ccccc2)C(=O)O)cc1 | -7.9 | -2.5 | 18.1 | . | 6.0
C[C@@H]1CN([C@@H](C)CO)C(=O)c2cccc(NS(=O)(=O)c3ccccc3)c2O[C@H]1CN(C)C | 1.2 | . | . | -3.2 | -4.0
Cc1cccc(NC2=C/C(=N/S(=O)(=O)c3cccs3)c3ccccc3C2=O)c1 | 15.8 | 75.6* | 1.3 | -26.4 | .
CN(C)C(=O)c1ccc(-c2ccc(C3[C@H]4CNC[C@@H]3N4Cc3ccccn3)cc2)cc1 (stereo not given in full) | -23.4 | . | . | -2.2 | .
C[C@@H]1CN([C@H](C)CO)C(=O)Cc2cc(NC(=O)NC3CCCCC3)ccc2O[C@@H]1CN(C)C(=O)Nc1ccccc1 | . | 10.5[16.7 µM] | . | -0.7 | -0.3
O=C(NC12CC3CC(CC(C3)C1)C2)OCCNC1CCCCC1 | -1.2 | 76.6* | 1.9 | 9.8 | 3.7
C[C@@H]1CN([C@H](C)CO)S(=O)(=O)c2ccc(-c3cccc(F)c3)cc2O[C@@H]1CN(C)S(=O)(=O)c1ccc(F)cc1 | 0.3 | 55.7*[16.7 µM] | . | -1.9 | -0.5
Cc1ccc(S(=O)(=O)N2C[C@@H]3[C@H]4CC[C@H](C4)[C@@H]3[C@@H](C)[C@@H]2c2ccn(Cc3ccccc3)c2)cc1 | 9.6 | 62.6* | -8.8 | -3.7 | 8.0
COC(=O)[C@]12CCCCC=C1N(Cc1ccco1)C(=O)[C@H](CC(=O)NCCc1ccccc1OC)C2 | -2.2 | 91.9* | . | -9.1 | 3.0
CCOC(=O)c1ccc(N2CCCCC2)c(NS(=O)(=O)c2cccc(C(F)(F)F)c2)c1 | 1.2 | 64.2* | 0.2 | -2.9 | -2.9
Nc1ccn(C2OC(CO)C(O)C2F)c(=O)n1 (stereo not given) | -3.9 | 75.1* | . | 29.1 | -0.1
SMILES | FN deposition inh | Env fusion inh | PDI turbidity | INS-1E GSIS act | ERp5 block
C/C=C/c1cnc2c(c1)C(=O)N([C@@H](C)CO)C[C@@H](C)[C@H](CN(C)C(=O)Nc1c(C)noc1C)O2 | -1.3 | -12.8[16.7 µM] | . | 6.3 | -0.3
Cn1c(N2CCOCC2)c(/C=N/OC(=O)c2ccc(F)cc2)c2ccccc21 | 0.0 | 59.3* | -0.9 | . | .
CC(=O)O[C@@H]1C=C[C@@H](C#Cc2ccc(C(C)(C)C)cc2)O[C@@H]1COC(=O)NC(C)C | 2.2 | -47.5 | . | -14.7 | 4.4
N#Cc1ccc(S(=O)(=O)N2CCCCC2c2cc(C(=O)Nc3cccc4c3CCCC4)no2)cc1 (stereo not given) | . | 59.9* | 3.8 | 13.8 | 4.8
Cc1onc(-c2ccccc2)c1C(=O)Nc1ccc(N2CCOCC2)cc1 | 12.5 | 1.1 | -4.6 | . | .
O=C(C[C@@H]1C[C@H]2c3cc(NC(=O)CC4CC4)ccc3O[C@H]2[C@@H](CO)O1)NCc1ccc(-c2ccccc2)cc1 | -6.8 | -10.0[16.7 µM] | . | -3.3 | 59.4*
C[C@@H]1CN([C@H](C)CO)C(=O)c2cc(NS(=O)(=O)c3cccs3)ccc2O[C@@H](C)CCCCO[C@@H]1CN(C)CC1CCCCC1 | . | 1.4[16.7 µM] | . | -20.0 | 5.4
CN(Cc1cnc2nc(N)nc(N)c2n1)c1ccc(C(=O)N[C@@H](CCC(=O)O)C(=O)O)cc1 | -4.6 | 61.7*! | -1.5 | 10.6 | -1.4
Cc1cccc(S(=O)(=O)N2CCCCN3[C@@H](CO)[C@@H](c4ccc(C#CC(C)C)cc4)[C@@H]3C2)c1 | . | . | . | 56.7* | -4.8
COc1ccc(CN(C)C[C@H]2OCCCC[C@@H](C)Oc3ccc(NS(=O)(=O)c4ccc(OC)cc4)cc3C(=O)N([C@@H](C)CO)C[C@@H]2C)cc1 | -19.9 | -146.9[16.7 µM] | . | -30.2 | .
O=C(C[C@H]1C=C[C@@H](NC(=O)c2ccncc2)[C@@H](CO)O1)NCc1ccncn1 | . | . | . | 1.9 | 0.7
Cc1ccc(NC(=O)CN(C(=O)N2CCN(C)CC2)S(=O)(=O)c2ccc(C)cc2)cc1 | 6.8 | 3.1 | -4.3 | 44.6* | 4.2
C[C@@H]1CN([C@@H](C)CO)C(=O)c2cc(NC(=O)c3ccccc3)ccc2O[C@@H](C)CCCCO[C@H]1CN(C)C(=O)Nc1cccc2ccccc12 | 6.4 | 59.8*[16.7 µM] | . | 15.9 | -0.8
CCn1c(=O)c(CCC(=O)N2CCN(c3ccccn3)CC2)c(C)c2c(C)nn(-c3cccc(C)c3)c21 | 4.8 | 58.2* | -7.7 | 9.2 | 4.6
[N-]=[N+]=NCc1ccccc1C[C@]1(C(=O)N2CCCCC2)N=C(c2ccc(OCCCO)cc2)O[C@H]1c1ccccc1 | . | 67.9*[16.7 µM] | . | . | -3.6
Cn1c(CCN2CCN(c3ccccn3)CC2)nc2cc(NC(=O)COc3ccccc3)ccc21 | -2.7 | 6.9 | -1.2 | -3.9 | -2.2
CC(C)CCNCC(O)CON=C1c2ccccc2-c2ccccc21 (stereo not given) | 4.0 | 15.6 | -0.1 | 9.2 | 2.6
CN1CCN(C(=O)C[C@@H]2CC[C@@H]3[C@H](COC[C@H](O)CN3CC3CC3)O2)CC1 | -6.0 | . | . | 2.6 | 1.5
CO[C@@H](CN(C)C(=O)C1CCOCC1)[C@@H](C)CN(C(=O)Nc1ccc(C(F)(F)F)cc1)[C@@H](C)CO | -3.7 | . | . | -16.3 | -0.8
